Laboratory results published in ChEMBL document CHEMBL2331097, “Synthesis of 5,7-disubstituted-4-methyl-7H-pyrrolo[2,3-d]pyrimidin-2-amines as microtubule inhibitors” (Bioorg Med Chem, 2013).
Activity calls are given as the source filed them. The calls are words filed in the database; no cut-off is given here.

Columns and labels:
[1] = Cytotoxicity against mouse JC cells assessed as inhibition of cell survival after 48 hrs by SRB assay; format: functional, cell-based
Method in brief: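 JC (CRL-2116) cells kept in RPMI-1640 with L-glutamine, 10% FBS and 50 μg/ml gentamicin at 37 °C, 5% CO₂. Cells were seeded at about 20% confluency and left 24 h to attach, then exposed to a range of concentrations for 48 h. Cells were PBS-washed, fixed in 10% trichloroacetic acid and stained with 0.4% SRB in 1% acetic acid. Dye was dissolved in 10 mM Tris and absorbance read at 570 nm.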

JC = test: Modulatory activity at P-gp in mouse JC cells assessed as lowest drug concentration required to increase intracellular [3H]taxol accumulation pretreated for 30 mins prior to [3H]taxol addition measured after 60 mins by liquid scintillation counting analysis; format: cell-based
Method in brief: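 JC cells were seeded at about 25% confluency and grown 3–4 days to near confluency. Medium was switched to serum-free, and compounds were preincubated for 30 min at 37 °C. About 0.1 µCi [³H]Taxol (75 Ci/mmol) per well followed, for 60 min at 37 °C. Cells were washed twice with ice-cold PBS and lysed in 1% SDS. Intracellular label was counted by liquid scintillation, and the lowest concentration giving maximal accumulation was recorded.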

U-251 = test: Growth inhibition of human U251 cells after 48 hrs by SRB assay; format: functional; conditions: U-251, 48 h
CAKI-1 = test: Growth inhibition of human CAKI-1 cells after 48 hrs by SRB assay; format: functional; conditions: CAKI-1, 48 h
NCI-H522 = test: Growth inhibition of human NCI-H522 cells after 48 hrs by SRB assay; format: functional; conditions: NCI-H522, 48 h
BT-549 = test: Growth inhibition of human BT549 cells after 48 hrs by SRB assay; format: functional; conditions: BT-549, 48 h
MDA-MB-435 = test: Growth inhibition of human MDA-MB-435 cells after 48 hrs by SRB assay; format: functional; conditions: MDA-MB-435, 48 h
SF-295 = test: Growth inhibition of human SF295 cells after 48 hrs by SRB assay; format: functional; conditions: SF-295, 48 h
Malme-3M = test: Growth inhibition of human MALME-3M cells after 48 hrs by SRB assay; format: functional
HOP-92 = test: Growth inhibition of human HOP92 cells after 48 hrs by SRB assay; format: functional; conditions: HOP-92, 48 h
OVCAR-4 = test: Growth inhibition of human OVCAR4 cells after 48 hrs by SRB assay; format: functional; conditions: OVCAR-4, 48 h
[2] = Growth inhibition of human EKVX cells after 48 hrs by SRB assay; format: functional
COLO 205 = test: Growth inhibition of human COLO205 cells after 48 hrs by SRB assay; format: functional; conditions: COLO 205, 48 h
HL-60 = test: Growth inhibition of human HL60 cells after 48 hrs by SRB assay; format: functional; conditions: HL-60, 48 h
A549 = test: Growth inhibition of human A549/ATCC cells after 48 hrs by SRB assay; format: functional; conditions: A549, 48 h
MCF7 = test: Growth inhibition of human MCF7 cells after 48 hrs by SRB assay; format: functional; conditions: MCF7, 48 h
M14 = test: Growth inhibition of human M14 cells after 48 hrs by SRB assay; format: functional; conditions: M14, 48 h
SK-MEL-2 = test: Growth inhibition of human SK-MEL-2 cells after 48 hrs by SRB assay; format: functional; conditions: SK-MEL-2, 48 h
[3] = Growth inhibition of human HCC2998 cells after 48 hrs by SRB assay; format: functional; conditions: HCC 2998, 48 h
CCRF-CEM = test: Growth inhibition of human CCRF-CEM cells after 48 hrs by SRB assay; format: functional
SF-539 = test: Growth inhibition of human SF539 cells after 48 hrs by SRB assay; format: functional; conditions: SF-539, 48 h
HT-29 = test: Growth inhibition of human HT-29 cells after 48 hrs by SRB assay; format: functional; conditions: HT-29, 48 h
T47D = test: Growth inhibition of human T47D cells after 48 hrs by SRB assay; format: functional
K562 = test: Growth inhibition of human K562 cells after 48 hrs by SRB assay; format: functional; conditions: K562, 48 h
HCT-116 = test: Growth inhibition of human HCT116 cells after 48 hrs by SRB assay; format: functional; conditions: HCT-116, 48 h
[4] = Ratio of compound IC50 to paclitaxel IC50 for mouse JC cells after 48 hrs by SRB assay; format: functional
NCI/ADR-RES = test: Growth inhibition of human NCI/ADR-RES cells after 48 hrs by SRB assay; format: functional
SK-OV-3 = test: Growth inhibition of human SKOV3 cells after 48 hrs by SRB assay; format: functional; conditions: SK-OV-3, 48 h
MDA-MB-231 = test: Growth inhibition of human MDA-MB-231 cells after 48 hrs by SRB assay; format: functional; conditions: MDA-MB-231, 48 h
[5] = Growth inhibition of human Hs 578T cells after 48 hrs by SRB assay; format: functional
UO-31 = test: Growth inhibition of human UO31 cells after 48 hrs by SRB assay; format: functional; conditions: UO-31, 48 h
SN12C = test: Growth inhibition of human SN12C cells after 48 hrs by SRB assay; format: functional
PC-3 = test: Growth inhibition of human PC3 cells after 48 hrs by SRB assay; format: functional; conditions: PC-3, 48 h
NCI-H322M = test: Growth inhibition of human NCI-H322M cells after 48 hrs by SRB assay; format: functional
DU-145 = test: Growth inhibition of human DU145 cells after 48 hrs by SRB assay; format: functional; conditions: DU-145, 48 h
SK-MEL-28 = test: Growth inhibition of human SK-MEL-28 cells after 48 hrs by SRB assay; format: functional; conditions: SK-MEL-28, 48 h
LOX IMVI = test: Growth inhibition of human LOXIMVI cells after 48 hrs by SRB assay; format: functional
SR = test: Growth inhibition of human SR cells after 48 hrs by SRB assay; format: functional
MDA-MB-468 = test: Growth inhibition of human MDA-MB-468 cells after 48 hrs by SRB assay; format: functional; conditions: MDA-MB-468, 48 h
TK-10 = test: Growth inhibition of human TK10 cells after 48 hrs by SRB assay; format: functional; conditions: TK-10, 48 h
RPMI-8226 = test: Growth inhibition of human RPMI8226 cells after 48 hrs by SRB assay; format: functional; conditions: RPMI-8226, 48 h
OVCAR-3 = test: Growth inhibition of human OVCAR3 cells after 48 hrs by SRB assay; format: functional; conditions: OVCAR-3, 48 h
KM12 = test: Growth inhibition of human KM12 cells after 48 hrs by SRB assay; format: functional; conditions: KM12, 48 h
OVCAR-5 = test: Growth inhibition of human OVCAR5 cells after 48 hrs by SRB assay; format: functional; conditions: OVCAR-5, 48 h
NCI-H460 = test: Growth inhibition of human NCI-H460 cells after 48 hrs by SRB assay; format: functional; conditions: NCI-H460, 48 h
UACC-62 = test: Growth inhibition of human UACC62 cells after 48 hrs by SRB assay; format: functional; conditions: UACC-62, 48 h
NCI-H226 = test: Growth inhibition of human NCI-H226 cells after 48 hrs by SRB assay; format: functional; conditions: NCI-H226, 48 h
HCT-15 = test: Growth inhibition of human HCT15 cells after 48 hrs by SRB assay; format: functional; conditions: HCT-15, 48 h
HOP-62 = test: Growth inhibition of human HOP62 cells after 48 hrs by SRB assay; format: functional; conditions: HOP-62, 48 h
RXF 393 = test: Growth inhibition of human RXF393 cells after 48 hrs by SRB assay; format: functional; conditions: RXF 393, 48 h
786-0 = test: Growth inhibition of human 786-0 cells after 48 hrs by SRB assay; format: functional; conditions: 786-0, 48 h
UACC-257 = test: Growth inhibition of human UACC257 cells after 48 hrs by SRB assay; format: functional; conditions: UACC-257, 48 h
ACHN = test: Growth inhibition of human ACHN cells after 48 hrs by SRB assay; format: functional
NCI-H23 = test: Growth inhibition of human NCI-H23 cells after 48 hrs by SRB assay; format: functional; conditions: NCI-H23, 48 h
SNB-75 = test: Growth inhibition of human SNB75 cells after 48 hrs by SRB assay; format: functional; conditions: SNB-75, 48 h
SNB-19 = test: Growth inhibition of human SNB19 cells after 48 hrs by SRB assay; format: functional; conditions: SNB-19, 48 h
OVCAR-8 = test: Growth inhibition of human OVCAR8 cells after 48 hrs by SRB assay; format: functional; conditions: OVCAR-8, 48 h
SK-MEL-5 = test: Growth inhibition of human SK-MEL-5 cells after 48 hrs by SRB assay; format: functional; conditions: SK-MEL-5, 48 h
SF-268 = test: Growth inhibition of human SF268 cells after 48 hrs by SRB assay; format: functional; conditions: SF-268, 48 h
A498 = test: Growth inhibition of human A498 cells after 48 hrs by SRB assay; format: functional; conditions: A498, 48 h
IGROV-1 = test: Growth inhibition of human IGROV1 cells after 48 hrs by SRB assay; format: functional; conditions: IGROV-1, 48 h
SW-620 = test: Growth inhibition of human SW620 cells after 48 hrs by SRB assay; format: functional; conditions: SW-620, 48 h

## COc1ccccc1Sc1cn(Cc2ccccc2)c2nc(N)nc(C)c12
[1]
  IC50: 11 µM
JC
  LED: 1.5 µM

## COc1ccc(Cn2cc(CCc3cc(OC)c(OC)c(OC)c3)c3c(C)nc(N)nc32)cc1
U-251
  GI50: 0.311 µM
CAKI-1
  GI50: 0.206 µM
NCI-H522
  GI50: 0.0316 µM
BT-549
  GI50: 0.44 µM
MDA-MB-435
  GI50: 0.0321 µM
[1]
  IC50: 0.6 µM
SF-295
  GI50: 0.0839 µM
Malme-3M
  GI50: 0.284 µM
HOP-92
  GI50: > 1 µM
OVCAR-4
  GI50: 0.338 µM
[2]
  GI50: 0.348 µM
JC
  LED: 0.2 µM
COLO 205
  GI50: 0.204 µM
HL-60
  GI50: 0.22 µM
A549
  GI50: 0.329 µM
MCF7
  GI50: 0.0464 µM
M14
  GI50: 0.204 µM
SK-MEL-2
  GI50: 0.446 µM
[3]
  GI50: 0.191 µM
CCRF-CEM
  GI50: > 1 µM
SF-539
  GI50: 0.0964 µM
HT-29
  GI50: 0.247 µM
T47D
  GI50: 0.443 µM
K562
  GI50: 0.116 µM
HCT-116
  GI50: 0.265 µM
[4]
  Ratio IC50: 4
NCI/ADR-RES
  GI50: 0.202 µM
SK-OV-3
  GI50: 0.251 µM
MDA-MB-231
  GI50: 0.361 µM
[5]
  GI50: 0.139 µM
UO-31
  GI50: 0.397 µM
SN12C
  GI50: 0.499 µM
PC-3
  GI50: 0.301 µM
NCI-H322M
  GI50: 0.712 µM
DU-145
  GI50: 0.337 µM
SK-MEL-28
  GI50: 0.417 µM
LOX IMVI
  GI50: 0.364 µM
SR
  GI50: 0.12 µM
MDA-MB-468
  GI50: 0.0524 µM
TK-10
  GI50: 0.686 µM
RPMI-8226
  GI50: 0.713 µM
OVCAR-3
  GI50: 0.164 µM
KM12
  GI50: 0.264 µM
OVCAR-5
  GI50: 0.596 µM
NCI-H460
  GI50: 0.251 µM
UACC-62
  GI50: 0.0615 µM
NCI-H226
  GI50: 0.927 µM
HCT-15
  GI50: 0.242 µM
HOP-62
  GI50: 0.362 µM
RXF 393
  GI50: 0.0441 µM
786-0
  GI50: 0.575 µM
UACC-257
  GI50: > 1 µM
ACHN
  GI50: 0.216 µM
NCI-H23
  GI50: 0.428 µM
SNB-75
  GI50: 0.172 µM
SNB-19
  GI50: 0.234 µM
OVCAR-8
  GI50: 0.334 µM
SK-MEL-5
  GI50: 0.11 µM
SF-268
  GI50: 0.379 µM
A498
  GI50: 0.115 µM
IGROV-1
  GI50: 0.154 µM
SW-620
  GI50: 0.208 µM

## COc1cc(CCc2cn(Cc3cc(OC)c(OC)c(OC)c3)c3nc(N)nc(C)c23)cc(OC)c1OC
[1]
  IC50: 1 µM
JC
  LED: inactive
[4]
  Ratio IC50: 6.6

## COc1ccccc1Cn1cc(Sc2ccccc2OC)c2c(C)nc(N)nc21
[1]
  IC50: 9 µM
JC
  LED: inactive

## COc1ccc(Cn2cc(CCc3cc(OC)c(OC)c(OC)c3)c3c(C)nc(N)nc32)cc1OC
[1]
  IC50: 1.5 µM
JC
  LED: 1.2 µM

## COc1cccc(Cn2cc(CCc3cc(OC)c(OC)c(OC)c3)c3c(C)nc(N)nc32)c1
[1]
  IC50: 1.4 µM
JC
  LED: 0.5 µM

## COc1ccccc1Sc1cn(Cc2cc(OC)c(OC)c(OC)c2)c2nc(N)nc(C)c12
[1]
  IC50: 3 µM
JC
  LED: inactive

## Cc1nc(N)nc2c1c(Sc1ccc(Cl)cc1)cn2Cc1ccccc1
[1]
  IC50: 7.5 µM
JC
  LED: inactive
